{
  "source": "ChEMBL document CHEMBL5150051",
  "about": "“Identification and Characterization of a Novel Indoleamine 2,3-Dioxygenase 1 Protein Degrader for Glioblastoma” (J Med Chem, 2022)",
  "key": {"[1]": {"target": "T1, Protein cereblon/Indoleamine 2,3-dioxygenase 1 (Homo sapiens, UniProt P14902+Q96SW2)", "assay": "Protac activity at CRBN/IDO1 in IFNgamma-stimulated human U87 cells assessed as decrease in kynurenine level measured after 24 hrs by Ehrlich's test", "format": "cell-based", "settings": "DDE = dose-dependent effect", "procedure,_shortened": "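U87 or GBM43 cells given compound together with 50 ng/mL IFNγ for 24 h. Supernatant kynurenine was measured with Ehrlich's reagent. Cells cultured without IFNγ served as control.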"}, "[2]": {"target": "T1, Protein cereblon/Indoleamine 2,3-dioxygenase 1", "assay": "Protac activity at IDO1/CRBN in IFNgamma-stimulated human OVCAR-5 cells assessed as IDO1 degradation by measuring decrease in intracellular protein level measured after 24 hrs by Western blotting analysis", "format": "cell-based", "settings": "dose 1-10 µM, DDE = dose-dependent effect"}, "[3]": {"target": "T1, Protein cereblon/Indoleamine 2,3-dioxygenase 1", "assay": "Binding affinity to CRBN/IDO1 (unknown origin) assessed as ternary complex affinity by bio-layer interferometry assay", "format": "protein assay", "procedure,_shortened": "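For the ternary complex, compound was preincubated with a 25-fold molar excess of CRBN, and binding of this binary complex to IDO1 was followed in real time.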"}, "[4]": {"assay": "Drug uptake in C57BL/6 mouse intestine at 50 mg/kg, ip treated 5 days/week for 3 weeks by LC/MS/MS analysis", "format": "ADME, organism-based", "settings": "in vivo, 504 h"}, "[5]": {"assay": "Drug uptake in C57BL/6 mouse liver at 100 mg/kg, ip treated 5 days/week for 3 weeks by LC/MS/MS analysis", "format": "ADME, organism-based", "settings": "in vivo, 504 h"}, "[6]": {"target": "T1, Protein cereblon/Indoleamine 2,3-dioxygenase 1", "assay": "Protac activity at CRBN/IDO1 in IFNgamma-stimulated human PC-3 cells assessed as decrease in kynurenine level at 10 uM measured after 24 hrs by Ehrlich's test", "format": "cell-based"}, "[7]": {"target": "T1, Protein cereblon/Indoleamine 2,3-dioxygenase 1", "assay": "Protac activity at CRBN/IDO1-FLAG expressed in human U87 cells assessed as IDO1 degradation in intracellular nuclear compartment measured at 1 to 10 uM after 24 hrs by Western blotting analysis", "format": "subcellular", "settings": "Nucleus, dose 1-10 µM"}, "Ido1/Crbn (Mus musculus)": {"target": "Ido1/Crbn (Mus musculus) (UniProt P28776+Q8C7D2)", "sequence (P28776 whole entry, looked up)": "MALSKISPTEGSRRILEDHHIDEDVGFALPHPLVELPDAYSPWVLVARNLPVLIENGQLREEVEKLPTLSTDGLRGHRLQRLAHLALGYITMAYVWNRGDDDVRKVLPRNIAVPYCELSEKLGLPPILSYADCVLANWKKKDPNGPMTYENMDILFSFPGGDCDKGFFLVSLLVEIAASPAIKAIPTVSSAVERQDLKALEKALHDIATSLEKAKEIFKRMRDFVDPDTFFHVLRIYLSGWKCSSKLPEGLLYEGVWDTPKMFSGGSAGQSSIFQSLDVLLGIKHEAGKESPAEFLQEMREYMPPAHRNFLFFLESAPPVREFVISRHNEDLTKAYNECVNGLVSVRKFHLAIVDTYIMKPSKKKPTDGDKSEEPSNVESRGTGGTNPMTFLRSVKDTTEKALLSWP", "sequence (Q8C7D2 whole entry, looked up)": "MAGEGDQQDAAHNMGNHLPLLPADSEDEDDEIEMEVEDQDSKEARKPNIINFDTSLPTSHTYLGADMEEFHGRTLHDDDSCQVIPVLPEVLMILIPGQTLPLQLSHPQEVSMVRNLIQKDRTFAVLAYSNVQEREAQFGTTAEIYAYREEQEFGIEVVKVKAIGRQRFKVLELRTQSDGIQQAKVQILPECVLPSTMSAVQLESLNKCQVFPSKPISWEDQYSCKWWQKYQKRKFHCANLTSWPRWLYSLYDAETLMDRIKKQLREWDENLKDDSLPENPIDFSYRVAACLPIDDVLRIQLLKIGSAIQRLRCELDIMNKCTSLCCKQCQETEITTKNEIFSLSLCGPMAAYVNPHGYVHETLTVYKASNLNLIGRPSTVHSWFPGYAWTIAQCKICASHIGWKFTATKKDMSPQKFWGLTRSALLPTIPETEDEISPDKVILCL", "assay": "Protac activity at IDO1/CRBN in IFNgamma-stimulated mouse GL261 cells assessed as IDO1 degradation by measuring decrease in intracellular protein level measured after 24 hrs by Western blotting analysis", "format": "cell-based", "settings": "dose 1-10 µM, DDE = dose-dependent effect"}, "Mus musculus": {"system": "Mus musculus", "assay": "In vivo Protac activity at IDO1/CRBN in luciferase-modified GL261 cells engrafted mouse cancer model assessed as increase in survival time measured at 25 mg/kg, ip treated 14 days post tumor implantation", "settings": "time 14 day"}, "[8]": {"assay": "Drug uptake in C57BL/6 mouse pancreas at 100 mg/kg, ip treated 5 days/week for 3 weeks by LC/MS/MS analysis", "format": "ADME, organism-based", "settings": "in vivo, 504 h"}, "[9]": {"target": "T1, Protein cereblon/Indoleamine 2,3-dioxygenase 1", "assay": "Protac activity at CRBN/IDO1-FLAG expressed in human U87 cells assessed as IDO1 degradation measured at 1 to 10 uM after 24 hrs by Western blotting analysis", "format": "cell-based", "settings": "dose 1-10 µM"}, "[10]": {"target": "T1, Protein cereblon/Indoleamine 2,3-dioxygenase 1", "assay": "Protac activity at CRBN/IDO1 in IFNgamma-stimulated human CD18 cells assessed as decrease in kynurenine level at 10 uM measured after 24 hrs by Ehrlich's test", "format": "cell-based", "settings": "CD18 cell"}, "[11]": {"target": "T1, Protein cereblon/Indoleamine 2,3-dioxygenase 1", "assay": "Protac activity at IDO1/CRBN in IFNgamma-stimulated human GBM43 cells assessed as IDO1 degradation by measuring decrease in protein level measured after 24 hrs by Western blotting analysis", "format": "cell-based", "settings": "GBM, dose 0.1-10 µM, DDE = dose-dependent effect", "procedure,_shortened": "(§1)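 GBM43 cells stimulated with 50 ng/mL human IFNγ for 24 h, then treated across 0.01 to 30 μM for 24 h. IDO1 was quantified by western blot densitometry as percent of IFNγ-induced untreated level. DC50 came from the dose-response curve; n = 3 independent experiments, mean ± SEM.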"}, "[12]": {"target": "T1, Protein cereblon/Indoleamine 2,3-dioxygenase 1", "assay": "Protac activity at IDO1/CRBN in IFNgamma-stimulated human DIPG007 cells assessed as IDO1 degradation measured after 24 hrs by Western blotting analysis", "format": "cell-based", "settings": "HSJD-DIPG-007, dose 0.1-10 µM, DDE = dose-dependent effect"}, "[13]": {"target": "T1, Protein cereblon/Indoleamine 2,3-dioxygenase 1", "assay": "Protac activity at IDO1/CRBN in IFNgamma-stimulated human PC-3 cells assessed as IDO1 degradation by measuring decrease in intracellular protein level measured after 24 hrs by Western blotting analysis", "format": "cell-based", "settings": "dose 1-10 µM, DDE = dose-dependent effect"}, "[14]": {"assay": "Toxicity in C57BL/6 mouse assessed as mortality at 100 mg/kg, ip treated 5 days/week for 3 weeks", "format": "organism-based", "settings": "in vivo, 504 h"}, "[15]": {"target": "T1, Protein cereblon/Indoleamine 2,3-dioxygenase 1", "assay": "Protac activity at CRBN/IDO1-FLAG expressed in human U87 cells assessed as IDO1 degradation in intracellular cytoplasmic compartment measured at 1 to 10 uM after 24 hrs by Western blotting analysis", "format": "subcellular", "settings": "Cytoplasm, dose 1-10 µM"}, "[16]": {"target": "T1, Protein cereblon/Indoleamine 2,3-dioxygenase 1", "assay": "Protac activity at IDO1/CRBN in IFNgamma-stimulated human U87 cells assessed as IDO1 degradation by measuring decrease in protein level measured at 10 uM continuous upto 72 hrs by Western blotting analysis", "settings": "U87 cell"}, "[17]": {"target": "T1, Protein cereblon/Indoleamine 2,3-dioxygenase 1", "assay": "Protac activity at IDO1/CRBN in IFNgamma-stimulated human PBMC cells isolated form GBM patient assessed as IDO1 degradation by measuring decrease in intracellular protein level measured after 24 hrs by Western blotting analysis", "format": "cell-based", "settings": "DDE = dose-dependent effect"}, "[18]": {"target": "Indoleamine 2,3-dioxygenase 1 (Homo sapiens, UniProt P14902)", "sequence (P14902 whole entry, looked up)": "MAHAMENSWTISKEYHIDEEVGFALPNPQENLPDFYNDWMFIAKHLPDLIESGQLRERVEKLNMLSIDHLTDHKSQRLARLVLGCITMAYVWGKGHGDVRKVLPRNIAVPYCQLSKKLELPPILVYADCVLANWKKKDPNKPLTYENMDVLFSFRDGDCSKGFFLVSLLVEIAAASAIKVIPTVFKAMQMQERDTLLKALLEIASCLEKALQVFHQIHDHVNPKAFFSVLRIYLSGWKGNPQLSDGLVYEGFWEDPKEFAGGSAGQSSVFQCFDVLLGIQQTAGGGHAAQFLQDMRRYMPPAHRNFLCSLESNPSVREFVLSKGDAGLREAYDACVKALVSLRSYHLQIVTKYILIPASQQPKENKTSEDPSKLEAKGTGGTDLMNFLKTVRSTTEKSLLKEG", "assay": "Inhibition of human IDO1 expressed in Escherichia coli BL21(DE3) using D-tryptophan as substrate assessed as formation of kynurenine production", "settings": "DDE = dose-dependent effect"}, "[19]": {"assay": "Half life in C57BL/6 mouse plasma at 25 mg/kg, ip", "format": "ADME, organism-based"}, "[20]": {"target": "T1, Protein cereblon/Indoleamine 2,3-dioxygenase 1", "assay": "Protac activity at CRBN/IDO1 in 50 ng/mL IFNgamma-stimulated human U87 cells assessed as IDO1 degradation by measuring decrease in protein level measured at 0.1 to 10 uM after 24 hrs by Western blotting analysis", "settings": "dose 0.1-10 µM"}, "[21]": {"target": "T1, Protein cereblon/Indoleamine 2,3-dioxygenase 1", "assay": "Protac activity at IDO1/CRBN in IFNgamma-stimulated human GBM43 cells assessed as IDO1 degradation measured after 24 hrs by Western blotting analysis", "format": "cell-based, GBM43 cell", "procedure,_shortened": "as §1"}, "[22]": {"target": "T1, Protein cereblon/Indoleamine 2,3-dioxygenase 1", "assay": "Protac activity at IDO1/CRBN in IFNgamma-stimulated human PANC-1 cells assessed as IDO1 degradation by measuring decrease in intracellular protein level measured after 24 hrs by Western blotting analysis", "format": "cell-based", "settings": "dose 1-10 µM, DDE = dose-dependent effect"}, "[23]": {"assay": "Cmax in C57BL/6 mouse brain at 25 mg/kg, ip", "format": "ADME, organism-based", "set-up": "dose 25 mg/kg, route ip"}, "[24]": {"target": "T1, Protein cereblon/Indoleamine 2,3-dioxygenase 1", "assay": "Protac activity at IDO1/CRBN in human U87 cells assessed as decrease in phosphorylated p65 in nucleus at 1 to 10 uM measured after 24 hrs by Western blot analysis", "format": "cell-based", "settings": "dose 1-10 µM", "procedure,_shortened": "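Cytoplasmic and nuclear fractions prepared from U87 cells after 24 h treatment with DMSO or compound. Fractions blotted for IDO1, phospho-p65 and total p65, with HDAC2 as nuclear marker and tubulin as cytoplasmic marker.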"}, "[25]": {"target": "T1, Protein cereblon/Indoleamine 2,3-dioxygenase 1", "assay": "Protac activity at CRBN/IDO1 in human U87 cells assessed as decrease in phosphorylated NF-kappaB p65 in nucleus at 1 to 10 uM measured after 24 hrs by Western blot analysis", "format": "cell-based", "settings": "dose 1-10 µM"}},
  "note": "The source made the active and inactive calls. The rule behind the calls is not given here.",
  "data": [
    {"smiles": "C[C@@H](C(=O)Nc1ccc(OC2CCN(C(=O)CCOCCOCCNc3cccc4c3C(=O)N(C3CCC(=O)NC3=O)C4=O)CC2)cc1)[C@H]1CC[C@@H](c2ccnc3ccc(F)cc32)CC1", "note": "(stereo partly drawn)", "values": [
      {"measurement": "inhibition", "setting": "[1]", "result": "Dde"},
      {"measurement": "Activity", "setting": "[2]", "result": "Dde"},
      {"measurement": "K", "setting": "[3]", "result": 117, "unit": "nM"},
      {"measurement": "Drug uptake", "setting": "[4]", "result": "Active"},
      {"measurement": "Drug uptake", "setting": "[5]", "result": "Active"},
      {"measurement": "inhibition", "setting": "[6]", "result": "Active"},
      {"measurement": "Activity", "setting": "[7]", "result": "Active"},
      {"measurement": "Activity", "setting": "Ido1/Crbn (Mus musculus)", "result": "Dde"},
      {"measurement": "Time", "setting": "Mus musculus", "result": 45, "unit": "days"},
      {"measurement": "Drug uptake", "setting": "[8]", "result": "Active"},
      {"measurement": "Activity", "setting": "[9]", "result": "Active"},
      {"measurement": "inhibition", "setting": "[10]", "result": "Active"},
      {"measurement": "Activity", "setting": "[11]", "result": "Dde"},
      {"measurement": "Activity", "setting": "[12]", "result": "Dde"},
      {"measurement": "Activity", "setting": "[13]", "result": "Dde"},
      {"measurement": "Activity", "setting": "[14]", "result": "Toxic"},
      {"measurement": "Activity", "setting": "[15]", "result": "Active"},
      {"measurement": "Activity", "setting": "[16]", "result": "Active"},
      {"measurement": "Activity", "setting": "[17]", "result": "Dde"},
      {"measurement": "Activity", "setting": "[18]", "result": "Dde"},
      {"measurement": "half-life", "setting": "[19]", "result": 2.5, "unit": "h"},
      {"measurement": "Activity", "setting": "[20]", "result": "Active"},
      {"measurement": "EC50", "setting": "[21]", "result": 544, "unit": "nM"},
      {"measurement": "Activity", "setting": "[21]; GBM43 cell, dose 1-10 µM, DDE = dose-dependent effect", "result": "Dde"},
      {"measurement": "Activity", "setting": "[22]", "result": "Dde"},
      {"measurement": "Cmax", "setting": "[23]", "result": 2000, "unit": "nM"},
      {"measurement": "Activity", "setting": "[24]", "result": "Active"},
      {"measurement": "Activity", "setting": "[25]", "result": "Active"}
    ]}
  ]
}
